Experimental data taken from ChEMBL document CHEMBL4699461, “Enhanced Production and Anticancer Properties of Photoactivated Perylenequinones” (J Nat Prod, 2020).
pEC50: −log10 of the molar value.

Legend:
SK-MEL-28 [1] = assay: Cytotoxicity against human SK-MEL-28 cells assessed as reduction in cell viability preincubated for 16 hrs in dark condition subsequently incubated for 48 hrs by alamar blue assay; type: cell-based
Method in brief: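 SK-MEL-28 human melanoma cells, ~550,000–600,000 cells/mL, settled 3 h at 37 °C, 5% CO₂. Compounds were serially diluted in DPBS and tested over 1 nM to 300 μM. Plates were kept dark in the incubator for 16 h, then 48 h more. alamarBlue was then added for 15–16 h, and viability was read by fluorescence (ex 530, em 620 nm) to give EC₅₀.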

SK-MEL-28 [2] = assay: Phototherapeutic index, ratio of EC50 for cytotoxicity against human SK-MEL-28 cells in dark condition to EC50 for phototoxicity against human SK-MEL-28 cells preincubated for 16 hrs followed by irradiated with 100 J/cm2 625 nanometer red light for 60 mins
Method in brief: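 PI for red light, calculated as dark EC₅₀ divided by red-light EC₅₀ in SK-MEL-28 cells. Viability was read 48 h later by alamarBlue fluorescence.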

SK-MEL-28 [3] = assay: Phototherapeutic index, ratio of EC50 for cytotoxicity against human SK-MEL-28 cells in dark condition to EC50 for phototoxicity against human SK-MEL-28 cells preincubated for 16 hrs followed by irradiated with 100 J/cm2 400 to 700 nanometer visible light for 48 mins
SK-MEL-28 [4] = assay: Phototoxicity against human SK-MEL-28 cells assessed as reduction in cell viability preincubated for 16 hrs followed by irradiated with 100 J/cm2 625 nanometer red light for 60 mins and measured after 48 hrs by alamar blue assay; type: functional, cell-based; conditions: SK-MEL-28, light or radiation study
Method in brief: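 Cells (SK-MEL-28, ~550,000–600,000 cells/mL) were dosed with compound at 1 nM–300 μM in DPBS dilutions, with a 16 h drug-to-light interval at 37 °C. They were irradiated with a 625 nm LED array at 27.8 mW/cm² to 100 J/cm². After 48 h of incubation, alamarBlue was added for 15–16 h and fluorescence was read (ex 530, em 620 nm) to give EC₅₀.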

SK-MEL-28 [5] = assay: Phototoxicity against human SK-MEL-28 cells assessed as reduction in cell viability preincubated for 16 hrs followed by irradiated with 100 J/cm2 400 to 700 nanometer visible light for 48 mins and measured after 48 hrs by alamar blue assay; conditions: SK-MEL-28, light or radiation study

| Structure (SMILES) | pEC50 (SK-MEL-28 [1]) | Ratio EC50 (SK-MEL-28 [2]) | Ratio EC50 (SK-MEL-28 [3]) | pEC50 (SK-MEL-28 [4]) | pEC50 (SK-MEL-28 [5]) |
| --- | --- | --- | --- | --- | --- |
| COC1=C(C(C)=O)C2=C(C)Cc3c(OC)c(=O)c(O)c4cc(OC)c5c(OC)cc(O)c6c(c2c3c4c56)C1=O | 4.36 | 2783 | 2973 | 7.80 | 7.83 |
| COc1c(O)c2c(=O)cc(OC)c3c4c(OC)cc(O)c5c(=O)c(OC)c6c(c(c1[C@H](C(C)=O)[C@](C)(O)C6)c23)c54 | 3.89 | 2196 | 2430 | 7.23 | 7.27 |
| COC1=C2c3c4c5c(c(O)cc(OC)c5c5c(OC)cc(O)c(c35)C1=O)C(=O)[C@H](OC)[C@]41C[C@](C)(O)[C@H]2[C@]1(C)O | < 3.52 | >234 | >2222 | 5.89 | 6.87 |
| COC1=C2c3c4c5c(c(O)cc(OC)c5c5c(OC)cc(O)c(c35)C1=O)C(=O)[C@H](OC)[C@]41C[C@@](C)(O)[C@H]2[C@]1(C)O | 3.88 | 219 | 767 | 6.22 | 6.76 |
| COC1=C2c3c4c5c(c(O)cc(OC)c5c5c(OC)cc(O)c(c35)C1=O)C(=O)C[C@]41C[C@](C)(O)[C@H]2[C@]1(C)O | 4.01 | 39 | 561 | 5.59 | 6.75 |
| COc1c(O)c2c(=O)cc(OC)c3c4c(OC)cc(=O)c5c(O)c(OC)c6c(c(c1C[C@@](C)(O)[C@@H]6C(C)=O)c23)c54 | 4.41 | 2569 | 3816 | 7.82 | 7.99 |
